# Experiments:
# [1] = Induction of apoptosis in human SMMC-7221 cells assessed as necrotic cells at 0.5 uM after 48 hrs by AnnexinV-FITC/propidium iodide staining based FACSCalibur flow cytometry analysis (reference value: 2.34 %); assay type: functional
# A549 = experiment: Cytotoxicity against human A549 cells assessed as reduction in cell viability after 48 hrs by MTS assay; assay type: functional, cell-based; conditions: A549, 48 h
# How it was run: (§1)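 Cells (5 × 10^3 per well) were plated 12 h before treatment, then exposed continuously to compound for 48 h. MTS was added, with 1–4 h incubation at 37 °C and OD read at 490 nm. IC50 is the concentration cutting OD by 50% versus untreated cells, taken from dose–response curves. Values are the mean of three independent determinations.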
# [2] = Cell cycle arrest in human SMMC-7221 cells assessed as accumulation at sub-G1 phase at 2 uM after 24 hrs by propidium iodide/RNase A staining based FACSCalibur flow cytometry analysis (reference value: 4.03 +/- 0.47 %); assay type: functional
# [3] = Cell cycle arrest in human SMMC-7221 cells assessed as accumulation at S phase at 2 uM after 24 hrs by propidium iodide/RNase A staining based FACSCalibur flow cytometry analysis (reference value: 14.733 +/- 1.29 %); assay type: functional
# [4] = Induction of apoptosis in human SMMC-7221 cells assessed as early apoptotic cells at 2 uM after 48 hrs by AnnexinV-FITC/propidium iodide staining based FACSCalibur flow cytometry analysis (reference value: 0.106 %); assay type: functional
# [5] = Cell cycle arrest in human SMMC-7221 cells assessed as accumulation at G0/G1 phase at 1 uM after 24 hrs by propidium iodide/RNase A staining based FACSCalibur flow cytometry analysis (reference value: 72.17 +/- 1.0 %); assay type: functional
# BEAS-2B = experiment: Cytotoxicity against human BEAS2B cells assessed as reduction in cell viability after 48 hrs by MTS assay; assay type: cell-based; how it was run: as §1
# NCM460 = experiment: Cytotoxicity against human NCM460 cells assessed as reduction in cell viability after 48 hrs by MTS assay; assay type: cell-based; conditions: NCM460, 48 h; how it was run: as §1
# MCF7 = experiment: Cytotoxicity against human MCF7 cells assessed as reduction in cell viability after 48 hrs by MTS assay; assay type: functional, cell-based; conditions: MCF7, 48 h; how it was run: as §1
# SW480 = experiment: Cytotoxicity against human SW480 cells assessed as reduction in cell viability after 48 hrs by MTS assay; assay type: functional, cell-based; conditions: SW480, 48 h; how it was run: as §1
# [6] = Induction of apoptosis in human SMMC-7221 cells assessed as late apoptotic cells at 2 uM after 48 hrs by AnnexinV-FITC/propidium iodide staining based FACSCalibur flow cytometry analysis (reference value: 7.7 %); assay type: functional
# [7] = Induction of apoptosis in human SMMC-7221 cells assessed as late apoptotic cells at 1 uM after 48 hrs by AnnexinV-FITC/propidium iodide staining based FACSCalibur flow cytometry analysis (reference value: 7.7 %); assay type: functional
# [8] = Induction of apoptosis in human SMMC-7221 cells assessed as necrotic cells at 2 uM after 48 hrs by AnnexinV-FITC/propidium iodide staining based FACSCalibur flow cytometry analysis (reference value: 2.34 %); assay type: functional
# [9] = Induction of apoptosis in human SMMC-7221 cells assessed as viable cells at 0.5 uM after 48 hrs by AnnexinV-FITC/propidium iodide staining based FACSCalibur flow cytometry analysis (reference value: 89.8 %); assay type: functional; conditions: SMMC-7221, 48 h, read-out: Activity
# [10] = Induction of apoptosis in human SMMC-7221 cells assessed as late apoptotic cells at 8 uM after 48 hrs by AnnexinV-FITC/propidium iodide staining based FACSCalibur flow cytometry analysis (reference value: 7.7 %); assay type: functional
# [11] = Cell cycle arrest in human SMMC-7221 cells assessed as accumulation at S phase at 4 uM after 24 hrs by propidium iodide/RNase A staining based FACSCalibur flow cytometry analysis (reference value: 14.733 +/- 1.29 %); assay type: functional
# [12] = Cell cycle arrest in human SMMC-7221 cells assessed as accumulation at sub-G1 phase at 1 uM after 24 hrs by propidium iodide/RNase A staining based FACSCalibur flow cytometry analysis (reference value: 4.03 +/- 0.47 %); assay type: functional
# L02 = experiment: Cytotoxicity against human LO2 cells assessed as reduction in cell viability after 48 hrs by MTS assay; assay type: cell-based; conditions: L02, 48 h; how it was run: as §1
# [13] = Cell cycle arrest in human SMMC-7221 cells assessed as accumulation at G0/G1 phase at 2 uM after 24 hrs by propidium iodide/RNase A staining based FACSCalibur flow cytometry analysis (reference value: 72.17 +/- 1.0 %); assay type: functional
# [14] = Induction of apoptosis in human SMMC-7221 cells assessed as early apoptotic cells at 4 uM after 48 hrs by AnnexinV-FITC/propidium iodide staining based FACSCalibur flow cytometry analysis (reference value: 0.106 %); assay type: functional
# [15] = Induction of apoptosis in human SMMC-7221 cells assessed as necrotic cells at 4 uM after 48 hrs by AnnexinV-FITC/propidium iodide staining based FACSCalibur flow cytometry analysis (reference value: 2.34 %); assay type: functional
# [16] = Cell cycle arrest in human SMMC-7221 cells assessed as accumulation at sub-G1 phase at 4 uM after 24 hrs by propidium iodide/RNase A staining based FACSCalibur flow cytometry analysis (reference value: 4.03 +/- 0.47 %); assay type: functional
# [17] = Cell cycle arrest in human SMMC-7221 cells assessed as accumulation at G2/M phase at 4 uM after 24 hrs by propidium iodide/RNase A staining based FACSCalibur flow cytometry analysis (reference value: 8.21 +/- 0.38 %); assay type: functional
# [18] = Induction of apoptosis in human SMMC-7221 cells assessed as viable cells at 2 uM after 48 hrs by AnnexinV-FITC/propidium iodide staining based FACSCalibur flow cytometry analysis (reference value: 89.8 %); assay type: functional; conditions: SMMC-7221, 48 h, read-out: Activity
# [19] = Induction of apoptosis in human SMMC-7221 cells assessed as necrotic cells at 8 uM after 48 hrs by AnnexinV-FITC/propidium iodide staining based FACSCalibur flow cytometry analysis (reference value: 2.34 %); assay type: functional
# [20] = Induction of apoptosis in human SMMC-7221 cells assessed as late apoptotic cells at 4 uM after 48 hrs by AnnexinV-FITC/propidium iodide staining based FACSCalibur flow cytometry analysis (reference value: 7.7 %); assay type: functional
# [21] = Cell cycle arrest in human SMMC-7221 cells assessed as accumulation at G2/M phase at 2 uM after 24 hrs by propidium iodide/RNase A staining based FACSCalibur flow cytometry analysis (reference value: 8.21 +/- 0.38 %); assay type: functional
# [22] = Induction of apoptosis in human SMMC-7221 cells assessed as early apoptotic cells at 8 uM after 48 hrs by AnnexinV-FITC/propidium iodide staining based FACSCalibur flow cytometry analysis (reference value: 0.106 %); assay type: functional
# [23] = Induction of apoptosis in human SMMC-7221 cells assessed as early apoptotic cells at 1 uM after 48 hrs by AnnexinV-FITC/propidium iodide staining based FACSCalibur flow cytometry analysis (reference value: 0.106 %); assay type: functional
# [24] = Induction of apoptosis in human SMMC-7221 cells assessed as viable cells at 1 uM after 48 hrs by AnnexinV-FITC/propidium iodide staining based FACSCalibur flow cytometry analysis (reference value: 89.8 %); assay type: functional; conditions: SMMC-7221, 48 h, read-out: Activity
compound,measurement,setting,value
COc1cccc2c1N(CCCn1c[n+](Cc3ccc(C)cc3)c3cc(C)c(C)cc31)C[C@@H]1Cc3ccc(Br)cc3[C@H]21.[Br-],Activity,[1],6.79%
same,IC50,A549,1300 nM
same,Activity,[2],1.21%
same,Activity,[3],9.27%
same,Activity,[4],0.216%
same,Activity,[5],80.32%
same,IC50,BEAS-2B,2090 nM
same,IC50,NCM460,1970 nM
same,IC50,MCF7,680 nM
same,IC50,SW480,750 nM
same,Activity,[6],16%
same,Activity,[7],14.6%
same,Activity,[8],6.13%
same,viability at 0.5 µM,[9],84.2%
same,Activity,[10],81.4%
same,Activity,[11],12.76%
same,Activity,[12],1.32%
same,IC50,L02,2100 nM
same,Activity,[13],80.22%
same,Activity,[14],0.919%
same,Activity,[15],7.08%
same,Activity,[16],18.65%
same,Activity,[17],5.98%
same,viability at 2 µM,[18],77.7%
same,Activity,[19],13.3%
same,Activity,[20],76.8%
same,Activity,[21],9.16%
same,Activity,[22],0.157%
same,Activity,[23],0.529%
same,viability at 1 µM,[24],79.2%

# Source: ChEMBL document CHEMBL4373640, “Synthesis and antitumor activity of aza-brazilan derivatives containing imidazolium salt pharmacophores” (Medchemcomm, 2019)
